Screening results deposited in PubChem by several laboratories.
Only some compounds are listed: those with a hit (about 2.9% of all), similar ones and a draw of the others.
ATG4B inhibitor: ATG4B (human) cysteine protease inhibition. Q9Y4P1. ATG4B cleavage of LC3-PLA2, NBD-HPC fluorescence, 1 h. inhibition, % at 8.33 µM. hit rate 0.51% among 340,000. AID 504462; in the data active = inhibition above about 40%
Dynein transport: dynein cargo transport inhibition; z-score, hits read low; 3617.4 mouse cells, GR-EGFP nuclear translocation imaging; test concentration mostly 20 µM; stimulated with dexamethasone, 1 µM; stronger effect = lower value; hit rate 0.47% among 220,000;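 active = plate z-score of nuclear minus cytoplasmic receptor signal below a set negative limit, without overly bright fluorescence or cell loss, cut at about -3.5 in these data, passing the limit was not always enough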;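 note: z-score of nuclear minus cytoplasmic ring GR-EGFP intensity difference per well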
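Buffer or medium: tet-free medium with charcoal-stripped serum / Also added: dexamethasone agonist, 1.0 µM final, for 30 min / Timing: induction 48 h, compound 1 h, agonist 30 min / Measured by: high-content fluorescence imaging after fixation / Read-out: nuclear-to-cytoplasmic GR-EGFP distribution per well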
B2AR ag: activates human beta-2 adrenergic receptor causing internalization. P07550. Am2.2-beta2AR cells, FAP receptor internalization, flow cytometry. response, % (no concentration beside the values). hit rate 0.43% among 340,000;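 active = response above a set limit, near 3 SD of response in nonfluorescent compounds, cut at about 42% in these data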
MEKK2 WT-MEK5: raises or lowers MEK5 binding to wildtype human MEKK2 PB1 domain | Q9Y2U5 | bead flow cytometry, Alexa488-MEK5 binding to MEKK2 WT; actives lie on both sides | hit rate 1.1% among 290,000 | binding response (% of control), % at 10 µM; in the data active = binding response below about 67% or above about 130%
MEKK3 PB1 HTS: modulators (inhibitors or enhancers) of MEK5 binding to human MEKK3 PB1 domain; Q99759; bead-based flow cytometry, Alexa488-MEK5 binding to MEKK3; actives lie on both sides; 0 = blocked by unlabeled MEK5, 100 = vehicle; binding response (% of control), % at 10 µM; hit rate 1.4% among 290,000;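 active = binding response more than 3 SD above or below the average of its plate-row segment, actives on both sides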;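 note: Alexa488 bead fluorescence after subtracting the streptavidin-only scavenger bead signal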
Target sequence (Q99759 whole entry, looked up, the tested form may be a part): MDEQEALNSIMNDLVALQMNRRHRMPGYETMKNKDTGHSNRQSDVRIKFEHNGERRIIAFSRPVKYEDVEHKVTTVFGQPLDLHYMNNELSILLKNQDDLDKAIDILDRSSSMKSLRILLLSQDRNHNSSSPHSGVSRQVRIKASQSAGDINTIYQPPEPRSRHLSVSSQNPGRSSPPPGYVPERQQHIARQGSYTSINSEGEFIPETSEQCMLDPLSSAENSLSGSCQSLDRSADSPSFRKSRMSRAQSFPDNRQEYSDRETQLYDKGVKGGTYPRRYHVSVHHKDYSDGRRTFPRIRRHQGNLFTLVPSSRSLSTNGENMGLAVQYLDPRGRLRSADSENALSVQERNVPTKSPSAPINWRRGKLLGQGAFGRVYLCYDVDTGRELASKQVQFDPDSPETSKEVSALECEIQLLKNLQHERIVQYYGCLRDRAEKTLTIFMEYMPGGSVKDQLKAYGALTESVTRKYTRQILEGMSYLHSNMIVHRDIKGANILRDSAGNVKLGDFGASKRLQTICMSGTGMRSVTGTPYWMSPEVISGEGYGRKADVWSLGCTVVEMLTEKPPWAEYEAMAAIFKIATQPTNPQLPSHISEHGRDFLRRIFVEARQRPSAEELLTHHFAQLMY
MEKK2 mut-MEK5: signal of MEK5 binding to mutant human MEKK2 PB1 domain; bead flow cytometry, Alexa488-MEK5 binding to MEKK2 mutant; percent response, % at 10 µM; hit rate 0.35% among 290,000; AID 1530; in the data active = percent response above about 24%, passing the limit was not always enough
MEKK2wt confirm: raises or lowers MEK5 binding to wildtype human MEKK2, retest. bead flow cytometry, Alexa488-MEK5 binding to MEKK2 WT; actives lie on both sides. shares compounds with MEKK3 PB1 HTS. binding response (% of control), % at 10 µM. hit rate 2.4% among 5,900; in the data active = binding response below about 16% or above about 210%; inactive = in between
MEKK2mut confirm: signal of MEK5 binding to mutant human MEKK2, retest; bead flow cytometry, Alexa488-MEK5 binding to MEKK2 mutant; AID 1893; percent response, % at 10 µM; hit rate 2% among 5,900; shares compounds with MEKK3 PB1 HTS; in the data active = percent response mostly above about 71%, no sharp cut-off; inactive = mostly below about 38%;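 note: higher means compound restores mutant binding toward wildtype level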
MEKK3 confirm: confirmation of inhibitors of MEK5 binding to human MEKK3. hit rate 1.8% among 5,900. binding response (% of control), % at 10 µM. shares compounds with MEKK3 PB1 HTS. AID 1894. bead flow cytometry, Alexa488-MEK5 binding to MEKK3; stronger effect = lower value;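 active = binding response below 72% of control, or above a set upper limit, though filed actives all read lower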
A number is an active result; 0 = inactive; - = not tested or not shown; [ ] = another dose, or the depositor's remark.

SMILES	ATG4B inhibitor	Dynein transport	B2AR ag	MEKK2 WT-MEK5	MEKK3 PB1 HTS	MEKK2 mut-MEK5	MEKK2wt confirm	MEKK2mut confirm	MEKK3 confirm
Cn1c(=O)n(C)c2cc(S(=O)(=O)NCCO)ccc21	0	0	0	0	0	0	-	-	-
O=C(CSc1ccccc1)NCCSCc1ccccc1	0	0	0	0	140	0	0	0	0
COc1cccc(NC(=O)CN(C)C(=O)/C=C/c2cn(-c3ccccc3)nc2-c2ccc(C)cc2)c1	0	-	0	-	-	-	-	-	-
Cc1cc2oc3cc(NCCC4CCCN4C)ccc3c(=O)c2cc1C (stereo not drawn)	0	-	0	178	0	0	0	0	0
CC(C)n1cnc2c(N(C)c3ccccc3)nc(N(CCN(C)C)Cc3ccccc3)nc21	0	0	0	175	0	0	0	0	0
C#CCOCCOCCOCCNc1nc(N2CCN(C(=O)[C@H](CCCCN)n3cc([C@@H](N)CC(C)C)nn3)CC2)nc(N2CCN(C(=O)[C@H](CCCCN)n3cc([C@@H](N)CC(C)C)nn3)CC2)n1	0	0	0	136.0	0	0	0	0	0
CCOC(=O)c1nc2ccccc2nc1C	0	0	0	0	143.0	0	0	0	0
CCC(=O)c1ccc(OCC(O)CN2CCOCC2)cc1 (stereo not drawn)	0	0	0	2.0[inhibitor]	2.0[inhibitor]	0	0	0	0
Cc1ccccc1SCC(=O)NCCCn1ccnc1	0	-	0	0	0	0	-	-	-
CCn1c(SCc2c(Cl)cccc2Cl)nc2nc3c(cc2c1=O)CCCC3	0	-	0	-	-	-	-	-	-
Cc1nc2ccccc2nc(=O)c1NNc1ccccc1	0	0	0	0	51[inhibitor]	0	0	0	0
COc1cc(C(=O)N/N=C(\C)c2ccccn2)cc(OC)c1OC	0	-	0	0	0	0	-	-	-
COc1ccc(/C=C(/NC(=O)c2ccccc2)C(=O)N/N=C/c2sccc2C)cc1	0	0	0	0	133	0	0	0	0
O=C(NCCc1c[nH]c2ccccc12)c1cnccn1	0	0	0	0	74[inhibitor]	0	0	0	0
O=S(=O)(/C=C/c1ccccc1)c1ccccc1	0	0	0	0	126	0	0	0	0
COC(=O)CCC(=O)OC1(C)C(=O)C2=CN(C(CO)CO)C(c3ccc(OC)cc3)=CC2=C(Br)C1=O (stereo not drawn)	-	0	-	0	82[inhibitor]	0	0	0	0
COc1cccc2cc(C(C)OC(=O)Nc3ccc(C)cc3)oc12 (stereo not drawn)	0	0	0	0	0	0	-	-	-
O=C(c1ccc2snnc2c1)N1CCN(c2ccccc2)CC1	0	0	0	0	129	0	0	0	0
COc1ccc(C(C(=O)OC(C)CN(C)C)c2ccccc2)cc1 (stereo not drawn)	0	0	0	0	0	25	0	0	45
CC(=Nc1ccccc1)C1=C(O)CCCC1=O	0	0	0	0	136	0	0	0	0
Cc1ccc(NC(=O)NCC2CCN(Cc3cccc(Cl)c3)CC2)cc1Cl	0	0	0	182.0	0	0	0	0	0
COc1ccc(/C=N/n2cnc3c([nH]c4ccc(F)cc43)c2=O)cc1CN1CCCC1	0	0	0	0	0	0	-	-	-
Nc1ccc(Oc2ccc(Br)cc2)cc1	0	0	0	0	72[inhibitor]	0	0	0	0
CC1=C(C)CC(C(=O)NCc2ccccc2F)C(C(=O)O)C1 (stereo not drawn)	-	-	0	0	0	0	-	-	-
Cc1cccc(OCc2nnc(SCC(=O)NCCc3ccccc3)o2)c1	0	0	0	-7.0[inhibitor]	0	0	0	0	0
SMILES	ATG4B inhibitor	Dynein transport	B2AR ag	MEKK2 WT-MEK5	MEKK3 PB1 HTS	MEKK2 mut-MEK5	MEKK2wt confirm	MEKK2mut confirm	MEKK3 confirm
COC(=O)C1CN(C(=O)COc2cc(C)cc(C)c2)c2ccccc2O1 (stereo not drawn)	0	-	0	0	0	0	-	-	-
COc1ccc(C(=O)/C(C#N)=N/Nc2ccccc2[N+](=O)[O-])cc1	0	0	0	0	0	0	-	-	-
CCOC(=O)N1CCC(NC(=O)c2ccc3c(c2)N(C)C(=O)/C(=C/c2cccc(OC)c2)S3)CC1	0	-	0	0	0	0	-	-	-
CC(C)Cn1cnc2c(c(-c3ccccc3)c(-c3ccccc3)n2Cc2ccco2)c1=N	0	0	0	134.0	0	0	0	0	0
CS(=O)(=O)N(CCCC(=O)N1CCCCCC1)c1cccc(Cl)c1	0	-	0	0	0	37	0	0	0
CCN(CC)CCCNC(=O)c1sc2nc(-c3ccc(F)cc3)cn2c1C	0	0	0	138	0	0	0	0	0
c1ccc(-c2cn3nc(-c4ccccc4)c(-c4ccccc4)nc3n2)cc1	0	0	0	63[inhibitor]	0	0	0	0	0
COC(C(=O)Nc1ccnn1C1CCN(C(=O)c2ccc(C=O)cc2)CC1)c1ccccc1 (stereo not drawn)	0	-	0	0	0	0	-	-	-
CC1(C)CC(N=Cc2c(O)n(Cc3ccc4c(c3)OCO4)c(=O)c3ccccc23)CC(C)(C)N1	0	0	0	149	0	0	0	0	0
COc1ccc(C(CNC(=O)CCC(=O)c2ccc(C)s2)N2CCOCC2)cc1 (stereo not drawn)	0	-	0	-	-	-	-	-	-
CCN1C(=O)/C(=C/C=C2\N(CC)c3cc(S(=O)(=O)N(C)C)ccc3N2c2ccccc2)SC1=S	0	0	0	53.0[inhibitor]	0	0	0	0	0
S=C(NCC1CCCO1)Nc1ccc(Cl)cc1 (stereo not drawn)	0	0	0	0	141	0	0	0	0
COc1ccc(CCNC(=S)NCc2ccc(Cl)c(Cl)c2)cc1OC	0	0	0	0	0	0	-	-	-
O=C(NCC1CCCO1)C1CCC(=O)N1Cc1ccc(F)cc1 (stereo not drawn)	0	0	0	-4.0[inhibitor]	-1.0[inhibitor]	0	0	0	0
Cc1ccc(C(=O)CCC(=O)OCC(=O)N2CCN(S(=O)(=O)c3ccc(C)cc3C)CC2)cc1	0	-	0	-	-	-	-	-	-
COc1ccc(NC(=O)C(NC(=O)CC2NC(=O)NC2=O)c2ccccc2)cc1 (stereo not drawn)	0	0	0	0	155.0	0	0	0	0
C#CCOCCOCCOCCNc1nc(N2CCN(C(=O)[C@H](CCCCN)n3cc([C@@H](N)C(C)CC)nn3)CC2)nc(N2CCN(C(=O)[C@H](Cc3ccc(O)cc3)n3cc([C@@H](N)CC(C)C)nn3)CC2)n1 (stereo partly drawn)	0	0	0	158.0	0	0	0	0	0
Cc1cc(OCC(=O)NC2CC2)c2c(C)c(C)c(=O)oc2c1	0	-	0	0	0	0	-	-	-
COc1ccc(NC(=O)CN(C)C(=O)/C=C/c2cn(-c3ccccc3)nc2-c2ccc(C)cc2)cc1	0	-	0	-	-	-	-	-	-
CCc1ccc2nc(N(CCCN(C)C)C(=O)c3ccc(S(=O)(=O)N4CCCC4)cc3)sc2c1	0	-	0	135.0	0	0	0	0	0
O=C(Nc1nnc(SCc2ccccc2Cl)s1)C1COc2ccccc2O1 (stereo not drawn)	0	0	0	0	0	0	-	-	-
COc1cccc(C2=CC(c3cccc(OC)c3OC(F)F)n3nnnc3N2)c1 (stereo not drawn)	0	0	0	0	0	0	-	-	-
